A selection: hits, their analogues and other compounds. The true share with any hit is near 4.5%.
MDM2 E3 inh: Mdm2 E3 ligase (human) inhibition; Q00987; cell-based MDM2 ubiquitination luciferase reporter, 2 h; 0 = plate control, 100 = twice control, blank-subtracted; signal enhancement, % at 5 µM; actives 0.11% (n = 210,000); AID 1230;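 active means signal enhancement of 30% or more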;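 further: luminescence tracks abundance of the self-degrading MDM2-luciferase fusion protein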
Target sequence (Q00987 whole entry, looked up, the tested form may be a part): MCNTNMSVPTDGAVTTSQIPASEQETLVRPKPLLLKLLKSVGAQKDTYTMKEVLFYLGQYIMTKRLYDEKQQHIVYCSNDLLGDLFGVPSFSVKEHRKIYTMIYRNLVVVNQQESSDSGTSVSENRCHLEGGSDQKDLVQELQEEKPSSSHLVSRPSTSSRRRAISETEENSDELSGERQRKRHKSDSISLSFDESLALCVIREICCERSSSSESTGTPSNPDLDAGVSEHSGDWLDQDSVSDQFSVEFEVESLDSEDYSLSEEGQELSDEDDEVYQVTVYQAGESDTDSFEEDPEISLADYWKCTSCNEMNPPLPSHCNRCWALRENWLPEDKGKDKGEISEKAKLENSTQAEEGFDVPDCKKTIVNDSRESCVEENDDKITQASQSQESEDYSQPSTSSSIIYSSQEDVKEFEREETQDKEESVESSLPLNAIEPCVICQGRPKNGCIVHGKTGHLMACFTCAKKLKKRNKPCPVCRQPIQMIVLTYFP
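Assay system: stable mammalian line carrying autodegrading MDM2–luciferase fusion reporter; amount: 2000 cells seeded into each well; buffer or medium: DMEM; benchmarks: plate control and blank wells; signal: luciferase luminescence; timing: 2 h compound exposure at 37 °C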
APP 5'UTR act: APP 5'UTR luciferase reporter activation; SH-SY5Y APP 5'UTR luciferase reporter, luminescence; zero percent = DMSO vehicle wells; activation, % at 2 µM; actives 1% (n = 190,000);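 active means activation above a set limit, based on mean plus 3 SD of controls, cut at about 140% in these data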
PERK inhibitor: human PERK inhibition, primary cell-based screen; actives 0.17% (n = 220,000); Q9NZJ5; CHO PERK-DD fusion, SEAP luminescence translation reporter; inhibition, % at 5.6 µM; AID 1416;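 active means inhibition above the mean inhibition of all tested compounds plus 3 SD, set separately per screening campaign, cut at about 2.9% in these data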;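 further: PERK kinase domain activated by AP20187 dimerizer at 100 nM; 0% = DMSO with dimerizer and 100% = rapamycin at 8.4 µM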
STAT1 act: activators of IFN-gamma induced STAT1 signaling; NIH 3T3 STAT1-luciferase reporter, luminescence; 100% = IFN-gamma alone, no compound; activation (% of control), % at 5.5 µM; actives 2.6% (n = 200,000); AID 932;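 active means activation above the screen-wide mean activation plus 3 SD, cut at about 130% in these data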;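 further: raw ratio to IFN-gamma control signal so 100% means no change and 0% no light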
NF-kB expr up: raises NF-kB expression in human neuronal cells; fold change at 12.5 µM; NF-kB reporter expression; stronger effect = higher value; AID 1239; actives 1.6% (n = 190,000); in the data active means fold change above about 3.3
AHR act: activates the human aryl hydrocarbon receptor; activation, % at 5 µM; AID 2796; P35869; AHR-responsive luciferase reporter cells, luminescence; actives 2.5% (n = 320,000); in the data active means activation above about 47%;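 further: 0% = vehicle wells and 100% = reference agonist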
Numbers without * were called inactive.

How did COC(=O)C1=C(C)NC(C)=C(C(=O)OC)C1c1ccc(N(C)C)cc1 do in these assays?
MDM2 E3 inh: -12; APP 5'UTR act: -17; PERK inhibitor: 0; STAT1 act: 89; NF-kB expr up: 3.7*; AHR act: 0

Results for Clc1ccc(-c2nc(NCCN3CCOCC3)c3ccccc3n2)cc1 ?
MDM2 E3 inh: -9; APP 5'UTR act: 30; PERK inhibitor: 0; STAT1 act: 102; NF-kB expr up: 1.4; AHR act: 63*

What do the screens show for `Cc1c(O)ccc(C(=O)CN2CCN(Cc3ccccc3)CC2)c1O`?
AHR act: -1

Results for O=C(/C=C/c1ccco1)NC(=S)Nc1ccccc1N1CCCC1 ?
MDM2 E3 inh: -11; APP 5'UTR act: -14; PERK inhibitor: 1; STAT1 act: 94; NF-kB expr up: 0.48; AHR act: 65*

How did Cc1ccc(NC(=O)c2sc3ccccc3c2Cl)nc1 do in these assays?
MDM2 E3 inh: -4; APP 5'UTR act: 192*; PERK inhibitor: 2; STAT1 act: 128; NF-kB expr up: 3.2; AHR act: 7

Results for Cn1c(=NC(=O)c2ccccc2[N+](=O)[O-])sc2cccc(F)c21 ?
MDM2 E3 inh: -19; PERK inhibitor: 1; AHR act: 8

Results for Cc1ccc(-c2cc(-c3ccccc3Cl)[nH]n2)c(O)c1 ?
MDM2 E3 inh: -4; APP 5'UTR act: 171*; PERK inhibitor: 0; STAT1 act: 102; NF-kB expr up: 9.8*; AHR act: 86*

What do the screens show for `COc1cc(NC(=O)Cc2ccc(S(=O)(=O)N3CCOCC3)s2)c(OC)cc1Cl`?
AHR act: 17

What do the screens show for `C/C(=N\OC(=O)c1ccc(F)cc1)c1nccs1`?
MDM2 E3 inh: -4; APP 5'UTR act: 12; PERK inhibitor: 3.2*; STAT1 act: 91; NF-kB expr up: 0.96; AHR act: 0

Results for CCC1CCCCN1CCCNC(=O)c1ccc(CS(=O)(=O)c2ccc(Br)cc2)o1 (stereo unspecified) ?
AHR act: -1

How did COc1ccc(-c2cc(-c3c(O)c(OC)c4occc4c3OC)[nH]n2)cc1 do in these assays?
MDM2 E3 inh: -6; APP 5'UTR act: 27; PERK inhibitor: -1; STAT1 act: 90; NF-kB expr up: 0.95; AHR act: 69*

What do the screens show for `COc1ccc(C(=O)Nc2nnc(Cc3cccs3)s2)cc1OC`?
MDM2 E3 inh: 10; APP 5'UTR act: 0; PERK inhibitor: -1; STAT1 act: 88; NF-kB expr up: 1.1; AHR act: 78*

What do the screens show for `COc1ccc(NC(=O)c2noc3c2CCC3)cc1`?
MDM2 E3 inh: -57; APP 5'UTR act: 143*; PERK inhibitor: -1; STAT1 act: 139*; NF-kB expr up: 4*; AHR act: -3

Results for Nc1ccc(S(N)(=O)=O)cc1N ?
PERK inhibitor: 0; AHR act: 115*

What do the screens show for `O=C(COc1ccccc1[N+](=O)[O-])OCC(=O)c1ccc(Br)s1`?
AHR act: 6

How did CC(C)N1CCc2c(sc(NC(=O)c3nc4ccccc4s3)c2C(N)=O)C1 do in these assays?
MDM2 E3 inh: -20; APP 5'UTR act: 7; PERK inhibitor: -1; STAT1 act: 93; NF-kB expr up: 1.1; AHR act: 21

How did CC(C)Sc1nc(C(F)(F)F)cc(=O)n1-c1ccccc1 do in these assays?
MDM2 E3 inh: -9; APP 5'UTR act: 0; PERK inhibitor: 3.0*; STAT1 act: 98; NF-kB expr up: 0.93; AHR act: 1

What do the screens show for `COc1cccc(C(=O)NC(=S)Nc2ccccc2N2CCCC2)c1`?
MDM2 E3 inh: -3; APP 5'UTR act: -17; PERK inhibitor: 0; STAT1 act: 100; NF-kB expr up: 1; AHR act: 49*

What do the screens show for `CC(=O)N=c1sc2ccccc2n1C`?
MDM2 E3 inh: -25; APP 5'UTR act: 2; PERK inhibitor: 1; STAT1 act: 96; NF-kB expr up: 1.4; AHR act: 0

What do the screens show for `CSc1ccccc1NC(=O)C1=CC(c2ccc(C)cc2)=NS(=O)(=O)N1C`?
AHR act: 12

What do the screens show for `O=C(O)c1ccc(-c2nc(-c3ccc(Cl)c(Cl)c3)cs2)cc1`?
MDM2 E3 inh: -9; APP 5'UTR act: 57; PERK inhibitor: 0; STAT1 act: 109; NF-kB expr up: 1.9; AHR act: 7

How did CCOc1ccc(S(=O)(=O)N2CN(c3cccc(C(C)=O)c3)c3nc4ccccc4nc32)cc1 do in these assays?
AHR act: 56*

How did Nc1c(C(=O)c2ccco2)oc2ccccc12 do in these assays?
MDM2 E3 inh: -89; APP 5'UTR act: -10; PERK inhibitor: 1; STAT1 act: 118; NF-kB expr up: 1; AHR act: 9

Results for Cc1ccc(Cl)c(OCC(=O)Nc2ccc3c(c2)OCCO3)c1 ?
MDM2 E3 inh: -17; APP 5'UTR act: 160*; PERK inhibitor: -1; STAT1 act: 123; NF-kB expr up: 3.8*; AHR act: -3

Results for Cn1nc(-c2ccc(Cl)cc2)c2cc(C(=O)NCCCN3CCCC3)sc21 ?
MDM2 E3 inh: -14; APP 5'UTR act: 10; PERK inhibitor: -1; STAT1 act: 97; NF-kB expr up: 1.2; AHR act: 54*

Results for CC(C)(C)c1csc(N/N=C/c2cccnc2)n1 ?
MDM2 E3 inh: 0; APP 5'UTR act: 77; PERK inhibitor: 2; STAT1 act: 150*; NF-kB expr up: 3; AHR act: 28

Results for CCOc1ccc(CNC(=O)C(=O)c2cn(CC(=O)N3CCOCC3)c3ccccc23)cc1OC ?
AHR act: 3

How did COc1ccc(S(=O)(=O)N(C)C[C@H]2Oc3ccc(NC(=O)C4CC4)cc3C(=O)N([C@H](C)CO)C[C@@H]2C)cc1 do in these assays?
AHR act: -2

What do the screens show for `Cc1ccc(O)c(-c2cc(-c3cccc(Br)c3)n[nH]2)c1`?
MDM2 E3 inh: -1; APP 5'UTR act: 33; PERK inhibitor: 1; STAT1 act: 107; NF-kB expr up: 2.1; AHR act: 70*

How did COc1cccc(C(=O)/C=C2\NCCc3cc(OC)c(OC)cc32)c1 do in these assays?
AHR act: 53*

Results for CCNC(=S)Nc1ccc(NC(=O)c2ccccc2O)cc1 ?
MDM2 E3 inh: -9; PERK inhibitor: 1; AHR act: 0

Results for Cc1c(C)c(C)c(C(=O)c2ccc(NC(=O)c3ccccc3C(=O)O)cc2)c(C)c1C ?
AHR act: 2
